Fewer inactive variants are shown than the library holds.
B1: tRNA (parent)
chain: GUUCCGUUGGCGUAAUGGUAACGCGUCUCCCUCCUAAGGAGAAGACUGCGGGUUCGAGUCCCGUACGGAACG

Variants of: B1
Test: yeast fitness relative to wild type (ratio to wild type); higher = fitter; tRNA-Arg(CCU), competitive growth, 37 C, YPD
How it was run: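 For this measurement, the tRNA-Arg(CCU) gene was varied by chemical synthesis at a 3% per-site mutation rate across 69 sites, and each variant was placed at the native genomic locus in Saccharomyces cerevisiae. The pooled strains went through a 24-hour competition in YPD at 37°C in six parallel replicates, with amplicons from start and end populations read by 100-nucleotide paired-end sequencing. Darwinian fitness relative to wild type followed from the change in each genotype's frequency. Genotypes needed ≥ 100 starting reads, and estimates < 0.5 were set to 0.5.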

Going from GUUCGGUUGGCAUAAUGGUAACGCGUCUCCUUCCUAAGGAGAAGACUGGGGGUUCGAGUCCCGUACGGAACG [C5G G12A C31U C49G] to GUUCGGUUGGCGUAAUGAUAACGCAUCUCCCUCCUAAGGAGAAGACUGCGGGUUCGAGUCUCGUACGGGACG [C5G G18A G25A C61U A69G], the yeast fitness rises from no more than 0.5 to 0.574.

Going from GUUCGGUUGCCGUAAUGGUAACGCGUCUCCCUCCUAAGGAGAAGACUGCGGAUACGAGUCCCGUACGGAACG [C5G G10C G52A U54A] to GUUCGGUUCGCGUAAUGGUAACGCGUCUUUCUCCUAAGGAGAAGACUGCGGGUUAGAGUCCCGUGCGGAACG [C5G G9C C29U C30U C55A A65G], the yeast fitness falls from 0.55 to no more than 0.5.

Going from GUUCGGUUGGCGUAAUGGUAACGCGUCUCCCUCCUAAGGAGAAGACUGCGGGUUCGAGUGCGGUACCGUACG [C5G C60G C62G G67C A69U] to GUUCGGUUGGCGUAAUAAUAACGCGUCUCCCUCCUAAGGAGAAGACUGCGGGUUCGAGUCCCGUACGGAACG [C5G G17A G18A], the yeast fitness falls from 0.654 to 0.553.

GUUCGGUUGGCGUAAUAGUCACGCGUCUCCCUCCUAAGGAGAAGACUGGGGGUUCGAGUCCCAUACGGAACG [C5G G17A A20C C49G G63A] and GUUCGGUUCGCGUAAUGGUGACGCGUCUCCCUCCUAAGGCGAAGACUGCGGGUUCGAAUCCCGUACGGAACG [C5G G9C A20G A40C G58A] cannot be ordered by yeast fitness: no more than 0.5 for the first, no more than 0.5 for the second.

Compared with GUUCGGUUGGCGUAAUGGUAACGCGUCUCCCUCCUAAGGAGAAGACUGCGGGUUGGAGUCCCGUACGGAACG [C5G C55G], GUUCGGUUGGCGUAAUGGUAACGCGUCUCCCUACUAAGGAGAAGACUGCGGGUUCGAGUCCCGUUCGGAACG [C5G C33A A65U] is lower in yeast fitness: 0.685 for the first, no more than 0.5 for the second.

Compared with GUUCGGUUGGCGUAAUGGUAACGCGUCUCCCUCAUAAGCAGAAGACUGCGGAUUCGAAUCCCAUACGGAACG [C5G C34A G39C G52A G58A G63A], GUUCGGUUGGCGUAAUGGUAACGCGUCUCCCUCCUAAGGAGAAGAAUGCGGGUUCGGGUCCCGUACGGAACG [C5G C46A A57G] is higher in yeast fitness: no more than 0.5 for the first, 0.705 for the second.

GUUCGGUUGGCGUAAUAGUCACGCGUCUCCCUCCUAAGGAGAAGACUGCGGAUUCGAGUCCCGUUCGGAACG [C5G G17A A20C G52A A65U] and GUUCGGUUGGCGUAAUGGUAACGCGUCUCCCUUCUAAGGAGAAGACUGCGGGUUCGAGUCCCGUCCGCAACG [C5G C33U A65C G68C] cannot be ordered by yeast fitness: no more than 0.5 for the first, no more than 0.5 for the second.

GUUCGGUUGGCCUAAUGGAAACGCGUCUCCAUCCUAAGGAGAAGACUGCGGGUUCGAGUCCCGUACGGAACG [C5G G12C U19A C31A] and GUUCGGUUGGCGUAAUGGUAACGCGUCUCCCUUCUAAGGAGAACACUGCGGGUUCGAGUCCCGUACGGAACG [C5G C33U G44C] cannot be ordered by yeast fitness: no more than 0.5 for the first, no more than 0.5 for the second.

First: GUUCGGUUGGCGUAAUGGUAACGCGUCUCCCUCGUAAGGGGAAGACUCCGGGUUCGAGUCCCAUAUGGAACG [C5G C34G A40G G48C G63A C66U]
Second: GUUCGGUUGGCGUAAUGGUAACGCAUCUCCCUCCUAAGGAGAAGACUGCGGGUUCGAGUCCCGUACGGAACG [C5G G25A]
The yeast fitness of the first is lower: no more than 0.5 for the first, 0.981 for the second.

First: GUUCGGUUGAGGUAAGGGUAACGCGUCUCCCUGCUAAGGAGAAGACUGCGGGUUCGAGUCCCGUACGGAACG [C5G G10A C11G U16G C33G]
Second: GUUCGGUUGGCGUAAUAGUAACGCGCCUCCCUCCUAAGGAGAAGACUGCGGGUUCGAGUCCCGUACGGACCG [C5G G17A U26C A70C]
The yeast fitness of the first is higher: 0.551 for the first, no more than 0.5 for the second.

GUUCGGUUGGCGUAAUGGUAACGCGUCUCCCUCCUAAGGAGAAGACUGCGGGUUGGAGUCCCGUCCAGAACG [C5G C55G A65C G67A] and GUUCGGUUCGCGUAAUGGUAACGCGUCUCCCUCCUAAGGAGAGGACUGCGGGUUCGAGUCCCGUACGGAUCG [C5G G9C A43G A70U] cannot be ordered by yeast fitness: no more than 0.5 for the first, no more than 0.5 for the second.

Going from GUUCGGUUGGCGUAAUGGUAACGCGUCUCCCUCGUAAGGAGAAGACUGCGGGUUCGAGUCCCGUACGGUACG [C5G C34G A69U] to GUUCGGUUGGCGUAAUGGUAACGCGUCUCCCUCCUAAGGAGAAGAGUGCGGGUUCGAGUCCCGUGCGGAACG [C5G C46G A65G], the yeast fitness rises from no more than 0.5 to 0.594.

Going from GUUCGGUUGGCGUAAUGGUAACGCAUCUCCCUCCUAAGGAGAAGACUGCGGGUUCGAGUCCCGUACGUAACG [C5G G25A G68U] to GUUCGGUUGGCGUAAUGGUAACGCGUCUCCCUCAUAAGGAGAAGACUGCCGGUUCGAGUCCCGUACGGAACG [C5G C34A G50C], the yeast fitness falls from 0.633 to no more than 0.5.

Going from GUUCGGUUGGCGUAAUCGUAACCCGUCUCCCUCCUAAGGAGAAGACUGCGGGUUCGAGUCCCGUACGGAACG [C5G G17C G23C] to GUUCGGUUGGCGUAAUGGUAACGCGUCUCCUUCCUAAGGAGAAGACUGCGGGUUCGAGUCCCGUACGGAACG [C5G C31U], the yeast fitness rises from no more than 0.5 to 0.867.

Compared with GUUCGGUUGGCGUAAUGGUAACGCGUCUCCCUCCUAAGGAGAAGAGUGCGGGUUCGAGUCCCGUACGGAACG [C5G C46G], GUUCGGUUGGCGUAAUGGUAACGCGUCUCUCUCCUAAGGAGAAGACUGCGGGUACGAGUCCCGUACGGAACG [C5G C30U U54A] is lower in yeast fitness: 0.751 for the first, 0.601 for the second.

Compared with GUUCGGUUGGCGUAAUGGUAACGCGUCUCCCUCCUAAGGAGAAGACUGCGGGUUCGAGUCCCGUAAGGAACG [C5G C66A], GUUCGCUUGGCGUAAUGGUAACGCGUCUCCCUCCUAAGGAGAAGACUGCGGGUUCGAGUCCCGUACGGAACG [C5G G6C] is higher in yeast fitness: 0.703 for the first, 0.718 for the second.

Going from GUUCGGUUAGCGUAAUGGUAACGCGUCUCCCUCCUAAGGAGAAGACUGCGGGUUCGAGUCUCGUACGGAACG [C5G G9A C61U] to GUUCGGUUGGCGUAAUCGUAACGCGUCUCCCUCCUAAGGAGAAGACUGCGGGUUCGAGUCCCGUACGGAACG [C5G G17C], the yeast fitness rises from no more than 0.5 to 0.651.

Going from GUUCGGUUGGCAUGAUGGUAACGCGUCUCCCUCCAAAGGAGAAGACUGCGGGUUCGAGUCCCGUACGGAACG [C5G G12A A14G U35A] to GUUCGGUUGGCGUAAUAGUAACGCGUCUCCCUCCUAAGGCGAAGACUGCGGGUUCGAGCCCCGUACGGAACG [C5G G17A A40C U59C], the yeast fitness rises from no more than 0.5 to 0.723.

GUUCGGUUGGCCUAAUGGUAACGCGUCUCCCUUCUAAGGAGAAGACUGCGGGUUCGAGUCCCGUACGCAACG [C5G G12C C33U G68C] gave a yeast fitness of 0.612.

From the RNAGym collection of RNA variant scans (doi:10.1126/science.aae0568)
